Source: ChEMBL document CHEMBL4376852, “Ligand-Based Design of Allosteric Retinoic Acid Receptor-Related Orphan Receptor γt (RORγt) Inverse Agonists” (J Med Chem, 2020)
Values after ≈ are worked out from the molar mass of the structure shown.

How the values were obtained:
[1] = biological target: T1, Nuclear receptor ROR-gamma (Homo sapiens, UniProt P51449); test: (§1) Inverse agonist activity at human N-terminal His6-tagged RORgammat LBD (265 to 518 residues) expressed in Escherichia coli BL21 (DE3) assessed as inhibition of N-terminal biotinylated co-activator SRC1 box2 peptide recruitment measured after 30 mins by TR-FRET assay
T1 sequence (P51449 whole entry): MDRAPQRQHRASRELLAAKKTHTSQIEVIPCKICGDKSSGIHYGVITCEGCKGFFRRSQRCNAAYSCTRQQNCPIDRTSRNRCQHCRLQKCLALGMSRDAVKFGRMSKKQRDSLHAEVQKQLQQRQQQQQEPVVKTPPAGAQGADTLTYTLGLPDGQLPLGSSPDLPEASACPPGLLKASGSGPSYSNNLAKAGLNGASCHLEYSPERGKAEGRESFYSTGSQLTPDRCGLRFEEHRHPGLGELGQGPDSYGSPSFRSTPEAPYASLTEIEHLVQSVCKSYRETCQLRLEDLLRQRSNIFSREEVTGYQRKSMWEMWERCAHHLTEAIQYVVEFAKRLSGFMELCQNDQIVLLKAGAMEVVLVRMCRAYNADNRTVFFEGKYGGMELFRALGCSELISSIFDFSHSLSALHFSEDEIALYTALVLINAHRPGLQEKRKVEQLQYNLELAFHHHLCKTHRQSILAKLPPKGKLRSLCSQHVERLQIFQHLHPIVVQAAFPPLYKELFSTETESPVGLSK

[2] = Stability of the compound in plasma (unknown origin) assessed as parent compound remaining at 5 uM measured after 1 hr by LC-MS analysis; type: ADME, cell-free; details: read-out: Stability
Summary of the method: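 5 μM compound incubated in 100% plasma for 1 h at 37 °C; % remaining by LC–MS.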

[3] = Intrinsic clearance in human liver microsomes at 3 uM measured up to 90 mins in presence of metabolic phase 1 cofactors by LC-MS analysis; type: ADME, Microsome; details: 1.5 h
[4] = Permeability of the compound at 500 uM after 20 hrs by PAMPA; type: ADME
Summary of the method: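 Donor compartment starts at 500 μM compound; after 20 h incubation, receiver-well absorbance read by spectrophotometry; permeation normalized to flux across a blank filter.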

[5] = Kinetic solubility of the compound in pH 7.4 aqueous buffer at 500 uM measured after 90 mins by spectrophotometric method; type: physicochemical; details: read-out: Kinetic_solubility
[6] = Chemical stability of the compound in pH 7.4 aqueous buffer assessed as parent compound remaining at 2 uM measured after 24 hrs by LC-MS analysis; type: physicochemical; details: read-out: Stability
Summary of the method: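 Compound at 2 μM final in aqueous buffer pH 7.4, sampled at 1, 7 and 24 h; LC–MS quantitation of each aliquot, % remaining expressed relative to the zero time point.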

[7] = Protein binding in plasma (unknown origin) at 5 uM measured after 6 hrs by LC-MS based equilibrium dialysis analysis; type: ADME, cell-free; details: read-out: PPB (converted)
Summary of the method: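 Equilibrium dialysis: plasma incubated with 5 μM compound for 6 h at 37 °C, final compound concentrations determined by LC–MS.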

[8] = Stability in human liver microsomes assessed as parent compound remaining at 5 uM measured after 1 hr in presence of metabolic phase 2 cofactors UDPGA by LC-MS analysis; type: ADME, Microsome; details: read-out: Stability
Summary of the method: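 Glucuronidation conditions: 5 μM compound with liver microsomes supplemented with UDPGA, 1 h at 37 °C; % remaining determined by LC–MS.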

[9] = biological target: T1, Nuclear receptor ROR-gamma; test: as §1, with “Competitive inverse” for “Inverse”, “mins in absence of RORgamma agonist cholesterol” for “mins”
[10] = biological target: T1, Nuclear receptor ROR-gamma; test: as §1, with “Competitive inverse” for “Inverse”, “mins in presence of 1 uM RORgamma agonist cholesterol” for “mins”
[11] = biological target: T1, Nuclear receptor ROR-gamma; test: as §1, with “Competitive inverse” for “Inverse”, “mins in presence of 0.25 uM RORgamma agonist cholesterol” for “mins”
[12] = biological target: T2, Nuclear receptor ROR-gamma (Homo sapiens) (UniProt P51449); test: as §1
T2 sequence (whole entry): T1 sequence (P51449 whole entry)

[13] = biological target: T3, Peroxisome proliferator-activated receptor gamma (Homo sapiens, UniProt P37231); test: Inverse agonist activity at His6-tagged PPARgamma LBD (unknown origin) assessed as inhibition of rosiglitazone-induced N-terminal biotinylated co-activator SRC1 box2 peptide recruitment measured after 30 mins by TR-FRET assay
T3 sequence (P37231 whole entry): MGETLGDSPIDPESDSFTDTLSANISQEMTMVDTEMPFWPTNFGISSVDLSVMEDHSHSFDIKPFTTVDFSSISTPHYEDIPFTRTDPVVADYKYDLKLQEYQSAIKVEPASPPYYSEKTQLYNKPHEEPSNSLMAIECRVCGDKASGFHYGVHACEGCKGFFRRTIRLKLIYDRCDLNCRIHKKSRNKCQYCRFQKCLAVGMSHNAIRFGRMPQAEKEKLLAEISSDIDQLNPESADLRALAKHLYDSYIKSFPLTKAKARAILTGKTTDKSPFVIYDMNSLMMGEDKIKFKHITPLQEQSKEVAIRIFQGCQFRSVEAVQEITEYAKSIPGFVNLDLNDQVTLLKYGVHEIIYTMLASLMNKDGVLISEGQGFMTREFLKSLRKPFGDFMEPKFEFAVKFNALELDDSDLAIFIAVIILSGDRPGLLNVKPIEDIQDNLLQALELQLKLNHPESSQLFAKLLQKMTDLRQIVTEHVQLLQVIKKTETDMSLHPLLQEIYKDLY
Summary of the method: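 His6-PPARγ-LBD at 100 nM with 100 nM N-terminal biotinylated SRC-1 box2 peptide in 10 mM HEPES, 150 mM NaCl, 5 mM DTT, 0.1% BSA, 0.1 mM CHAPS, pH 7.5, with 1 μM rosiglitazone. Tb anti-His donor, D2-streptavidin acceptor. Compounds in DMSO, 2× dilution series, 2% DMSO final. 30 min at room temperature. IC50 from sigmoidal fit of FRET ratio. Triplicate.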

O=C(O)c1ccc(C(=O)Nc2c(-c3c(Cl)cccc3C(F)(F)F)noc2-c2ccccc2)cc1
IC50 [1]: > 100 µM

O=C(O)c1ccc(NCc2c(-c3c(Cl)cccc3C(F)(F)F)noc2-c2cc[nH]c2)cc1
remaining at 1 h, 5 µM [2]: 85.9%
CLH [3]: 20.7 µL/min/mg
permeability [4]: 33.6%
solubility kinetic at 1.5 h, 500 µM [5]: 411 µM (≈ 190 µg/mL)
remaining at 24 h, 2 µM [6]: 95.3%
fraction unbound at 6 h, 5 µM [7]: 0.001
remaining at 1 h, 5 µM [8]: 69.8%

O=C(O)c1ccc(-c2nn(C(=O)c3c(Cl)cccc3C(F)(F)F)c3ccccc23)cc1
remaining at 1 h, 5 µM [2]: 100%
permeability [4]: 23.7%
solubility kinetic at 1.5 h, 500 µM [5]: 390 µM (≈ 173 µg/mL)
remaining at 24 h, 2 µM [6]: 81%
fraction unbound at 6 h, 5 µM [7]: 0.001
remaining at 1 h, 5 µM [8]: 47.1%

C[C@H]1O[C@@H](O[C@H]2[C@@H](O)C[C@H](O[C@H]3[C@@H](O)C[C@H](O[C@H]4CC[C@@]5(C)[C@H](CC[C@@H]6[C@@H]5C[C@@H](O)[C@]5(C)[C@@H](C7=CC(=O)OC7)CC[C@]65O)C4)O[C@@H]3C)O[C@@H]2C)C[C@H](O)[C@@H]1O [DIGOXIN]
IC50 [9]: 7.01 µM
IC50 [10]: 85.4 µM
IC50 [11]: 33.6 µM

Cc1onc(-c2c(Cl)cccc2C(F)(F)F)c1C(=O)Nc1ccc(C(=O)O)cc1
inhibition [12]: Dose-dependent effect
IC50 [1]: > 100 µM

O=C(O)c1ccc(NCc2c(-c3c(Cl)cccc3C(F)(F)F)noc2-c2ccco2)cc1
remaining at 1 h, 5 µM [2]: 86.5%
CLH [3]: 43.2 µL/min/mg
permeability [4]: 50.4%
solubility kinetic at 1.5 h, 500 µM [5]: 392 µM (≈ 181 µg/mL)
remaining at 24 h, 2 µM [6]: 100%
IC50 [13]: > 100 µM
remaining at 1 h, 5 µM [8]: 92.8%

O=C(O)c1c(-c2c(Cl)cccc2C(F)(F)F)noc1-c1ccccc1
IC50 [1]: > 100 µM

O=C(O)c1ccc(NCc2c(-c3c(Cl)cccc3C(F)(F)F)noc2-c2cccc3ccccc23)cc1
IC50 [1]: > 100 µM
IC50 [13]: > 100 µM

O=C(O)Cc1ccc(NC(=O)c2c(-c3c(Cl)cccc3C(F)(F)F)noc2-c2ccccc2)cc1
IC50 [1]: > 100 µM

O=C(O)c1ccc(NCc2c(-c3c(Cl)cccc3C(F)(F)F)noc2-c2ccccc2)cc1
IC50 [13]: 78.6 µM

O=C(O)c1ccc(NC(=O)c2c(-c3c(Cl)cccc3C(F)(F)F)noc2-c2ccccc2)cc1
remaining at 1 h, 5 µM [2]: 99.9%
inhibition [12]: Dose-dependent effect
permeability [4]: 60.1%
solubility kinetic at 1.5 h, 500 µM [5]: 490 µM (≈ 239 µg/mL)
remaining at 24 h, 2 µM [6]: 95.4%
fraction unbound at 6 h, 5 µM [7]: 0.022
remaining at 1 h, 5 µM [8]: 100%

O=C(O)c1ccc(NCc2c(-c3c(Cl)cccc3C(F)(F)F)noc2-c2cccs2)cc1
IC50 [1]: 1.75 µM
IC50 [13]: > 100 µM

CC(C)(C)OC(=O)c1ccc(NC(=O)c2c(-c3c(Cl)cccc3C(F)(F)F)noc2-c2ccccc2)cc1
IC50 [1]: > 100 µM

O=C(O)c1ccc(NCc2c(-c3c(Cl)cccc3C(F)(F)F)noc2-c2cccc(O)c2)cc1
IC50 [13]: > 100 µM
